Laboratory results from ChEMBL document CHEMBL1208742, “Synthesis and evaluation of beta-carboline derivatives as inhibitors of human immunodeficiency virus” (Bioorg Med Chem Lett, 2010).
Active and inactive are the calls of the source. The calls are words filed in the database; no cut-off is given here.

Tests used:
[1] = tested on: Human immunodeficiency virus 1; assay: Antiviral activity against HIV1 NL4.3 infected in human CEM-GFP cells assessed as inhibition p24 antigen production at non cytotoxic concentration after 8 days by ELISA; format: functional
Outline: (§1)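 CEM-GFP T cells carry a stably integrated LTR-driven GFP gene that is trans-activated by Tat on infection. Cells were infected with HIV-1 NL4.3 at MOI 0.05 and incubated with compound for up to 8 days post infection. Viral p24 was read by ELISA. Line 2 was tested at each compound's non-cytotoxic concentration. IC50 is 50% protection from virus, n = 3.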

[2] = Cytotoxicity against human CEM cells expressing green fluorescent protein assessed as oncytotoxic concentration by MTT assay; format: cell-based, CCRF-CEM; conditions: read-out: Activity
Outline: (§2)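 MTT cell viability assay in CEM-GFP cells. CC50 is the concentration reducing proliferation by 50%, n = 3. The non-cytotoxic concentration was chosen from these MTT results for the antiviral testing.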

[3] = tested on: Human immunodeficiency virus 1; assay: Antiviral activity against HIV1 NL4.3 infected in human CEM-GFP cells assessed as inhibition p24 antigen production after 8 days by ELISA; format: functional, organism-based; conditions: Human immunodeficiency virus 1, NL4.3, CEM-GFP, 192 h; outline: as §1
[4] = Therapeutic index, ratio of CC50 for human CEM cells expressing green fluorescent protein to IC50 for HIV1 NL4.3; format: cell-based, CCRF-CEM; conditions: read-out: TI
Outline: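 Therapeutic index is CC50 (MTT proliferation in CEM-GFP cells, n = 3) divided by IC50 (p24 ELISA protection of HIV-1 NL4.3-infected CEM-GFP cells, n = 3).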

[5] = Cytotoxicity against human CEM cells expressing green fluorescent protein by MTT assay; format: cell-based, CCRF-CEM; outline: as §2

SMILES | inhibition [1] | MNTC [2] [µM] | further results
CCCCn1c2c(c3ccccc31)CC(CCCC)(C(=O)OC)N=C2C (centres undefined) | inactive | 14.1 | –
CCCCn1c2ccccc2c2cc(C(=O)OC)nc(C)c21 | inactive | 1.69 | –
COC(=O)c1cc2c3ccccc3n(C)c2c(C)n1 | inactive | 19.7 | –
COC(=O)c1cc2c3ccccc3n3c(=O)ccc(n1)c23 | inactive | 3.59 | –
CCCn1c2ccccc2c2cc(C(=O)OC)nc(C)c21 | inactive | 3.54 | –
COC(=O)c1cc2c([nH]c3ccccc32)c(C=O)n1 | – | 9.83 | IC50 [3]: 2.9 µM; selectivity ratio [4]: 7; CC50 [5]: 20.3 µM
COC(=O)c1cc2c([nH]c3ccccc32)c(C)n1 | – | 4.17 | inhibition (INH) [1]: 21.3%
Cc1nc(C(=O)N2CCOCC2)cc2c1[nH]c1ccccc12 | inactive | 27.1 | –
CCCCC1(C(=O)OC)Cc2c([nH]c3ccccc23)C(C)=N1 (centres undefined) | – | 8.39 | inhibition (INH) [1]: 12.17%
C#CCn1c2ccccc2c2cc(C(=O)N3CCSCC3)nc(C)c21 | inactive | 21.5 | –
CCCCn1c2ccccc2c2cc(C(=O)N3CCSCC3)nc(C)c21 | inactive | 1.36 | –
CC(C)=CCn1c2ccccc2c2cc(C(=O)N3CCSCC3)nc(C)c21 | inactive | 19.8 | –
Cc1nc(C(=O)N2CCCCC2)cc2c1[nH]c1ccccc12 | inactive | 1.71 | –
CCn1c2ccccc2c2cc(C(=O)OC)nc(C)c21 | inactive | 3.73 | –
Cc1nc(C(=O)N2CCSCC2)cc2c3ccccc3n(Cc3ccccc3)c12 | inactive | 6.22 | –
Cc1nc(C(=O)N2CCSCC2)cc2c3ccccc3n(Cc3ccc(F)cc3)c12 | inactive | 23.8 | –
COC(=O)c1cc2c3ccccc3n(Cc3ccccc3)c2c(C)n1 | inactive | 15.1 | –
Cc1cn([C@H]2C[C@H](N=[N+]=[N-])[C@@H](CO)O2)c(=O)[nH]c1=O [ZIDOVUDINE] | – | – | IC50 [3]: 1.04 µM; CC50 [5]: 23 µM
CC1=NC(C(=O)O)Cc2c1[nH]c1ccccc21 (centres undefined) | – | 17.5 | inhibition (INH) [1]: 16.48%
COC(=O)C1Cc2c([nH]c3ccccc23)C(C)=N1 (centres undefined) | – | 18.6 | inhibition (INH) [1]: 17.26%
Cc1nc(C(=O)N2CCSCC2)cc2c1[nH]c1ccccc12 | – | 1.61 | inhibition (INH) [1]: 16.9%
